Reference: ChEMBL document CHEMBL1138564, “Microwave-induced synthesis and anti-microbial activities of 7,10,11,12-tetrahydrobenzo[c]acridin-8(9H)-one derivatives” (2009)
Values after ≈ are worked out from the molar mass of the structure shown. Active and inactive are the calls of the source. The calls are words filed in the database; no cut-off is given here.

Key:
[1] = system: Bacillus subtilis; assay: Antimicrobial activity against Bacillus subtilis NCIM 2063 at 500 ug/disk after 24 hrs by disk diffusion method; assay type: functional; conditions: NCIM 2063, 24 h, read-out: DIZ
Outline: (§1)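 Disc diffusion on Mueller–Hinton agar. 100 µl of bacterial suspension at 10⁸ CFU/ml is spread on the plate. Discs carry test compounds at two loadings, dissolved in DMSO; DMSO alone serves as negative control. Ofloxacin disc is the positive reference. Plates are incubated at 37 °C for 24 h, and the inhibition zone diameter is measured.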

[2] = system: Lipomyces lipofer; assay: Antimicrobial activity against Lipomyces lipofer NCIM 3252 at 1000 ug/disk after 72 hrs by disk diffusion method; assay type: functional; conditions: NCIM 3252, 72 h, read-out: DIZ
Outline: (§2)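 Disc diffusion on Sabouraud's dextrose agar. 100 µl of fungal suspension at 10⁶ CFU/ml is spread on the plate. Discs carry test compounds at two loadings in DMSO; DMSO alone is the negative control. Clotrimazole disc is the positive reference. Plates are incubated at 27 °C for 72 h, and the zone of inhibition diameter is measured.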

[3] = system: Rhodotorula mucilaginosa; assay: Antimicrobial activity against Rhodotorula rubra NCIM 3174 at 500 ug/disk after 72 hrs by disk diffusion method; assay type: functional; conditions: NCIM 3174, 72 h, read-out: DIZ
Outline: (§3)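 Fungal disc diffusion. 100 µl of suspension at 10⁶ CFU/ml was spread on Sabouraud's dextrose agar. Discs carrying test compound in DMSO were applied, with a DMSO-only disc as negative control. Plates were incubated at 27 °C for 72 h, and the zone of inhibition diameter was measured.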

[4] = system: Rhodococcus corynebacterioides; assay: Antimicrobial activity against Corynebacterium rubrum NCIM 2252 at 500 ug/disk after 24 hrs by disk diffusion method; assay type: functional; conditions: Rhodococcoides corynebacterioides, NCIM 2252, 24 h; read-out: DIZ; outline: as §1
[5] = system: Klebsiella aerogenes; assay: Antimicrobial activity against Klebsiella aerogenes NCIM 2239 at 1000 ug/disk after 24 hrs by disk diffusion method; assay type: functional; conditions: NCIM 2239, 24 h, read-out: DIZ; outline: as §1
[6] = system: Aspergillus parasiticus; assay: Antimicrobial activity against Aspergillus parasiticus NCIM 904 at 1000 ug/disk after 72 hrs by disk diffusion method; assay type: functional; conditions: NCIM 904, 72 h, read-out: DIZ; outline: as §2
[7] = system: Aliivibrio fischeri; assay: Antimicrobial activity against Vibrio fischeri NCIM 2154 at 1000 ug/disk after 24 hrs by disk diffusion method; assay type: functional; conditions: NCIM 2154, 24 h, read-out: DIZ
Outline: (§4)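 Disc diffusion. 100 µl of bacterial suspension at 10⁸ CFU/ml was spread on Mueller–Hinton agar. Discs loaded with test compound dissolved in DMSO were placed on the lawn, with a DMSO-only disc as negative control. Plates were incubated at 37 °C for 24 h, and the inhibition zone diameter was measured.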

[8] = system: Rhodotorula mucilaginosa; assay: Antimicrobial activity against Rhodotorula rubra NCIM 3174 at 1000 ug/disk after 72 hrs by disk diffusion method; assay type: functional; conditions: NCIM 3174, 72 h, read-out: DIZ; outline: as §3
[9] = system: Penicillium chrysogenum; assay: Antimicrobial activity against Penicillium chrysogenum NCIM 707 at 1000 ug/disk after 72 hrs by disk diffusion method; assay type: functional; outline: as §2
[10] = system: Rhodotorula mucilaginosa; assay: Antimicrobial activity against Rhodotorula rubra NCIM 3174 after 72 hrs by serial dilution method; assay type: functional; conditions: NCIM 3174, 72 h
Outline: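 MIC by broth dilution in Sabouraud's dextrose broth, run only on fungi found sensitive in the disc assay. Twofold serial dilutions were made in 1 ml broth per tube, covering 3.9 to 1000. Inoculated tubes were incubated at 27 °C for 72 h.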

[11] = system: Staphylococcus; assay: Antimicrobial activity against Staphylococcus albus NCIM 2178 at 1000 ug/disk after 24 hrs by disk diffusion method; assay type: functional; conditions: NCIM 2178, 24 h, read-out: DIZ; outline: as §4
[12] = system: Aspergillus flavus; assay: Antimicrobial activity against Aspergillus flavus NCIM 902 after 72 hrs by serial dilution method; assay type: functional; conditions: NCIM 535, 72 h, in the assay text read “NCIM 535” for “NCIM 902”
Outline: (§5)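 MIC by broth dilution in Sabouraud's dextrose broth, only for fungi sensitive in disc diffusion. Two-fold serial dilutions of compounds are made in 1 ml broth per tube, range 3.9 to 1000. Inoculated tubes are incubated at 27 °C for 72 h.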

[13] = system: Klebsiella aerogenes; assay: Antimicrobial activity against Klebsiella aerogenes NCIM 2239 at 500 ug/disk after 24 hrs by disk diffusion method; assay type: functional; conditions: NCIM 2239, 24 h, read-out: DIZ; outline: as §1
[14] = system: Proteus vulgaris; assay: Antimicrobial activity against Proteus vulgaris NCIM 2027 at 500 ug/disk after 24 hrs by disk diffusion method; assay type: functional; conditions: NCIM 2027, 24 h, read-out: DIZ; outline: as §1
[15] = system: Aspergillus flavus; assay: Antimicrobial activity against Aspergillus flavus NCIM 902 at 1000 ug/disk after 72 hrs by disk diffusion method; assay type: functional; conditions: NCIM 902, 72 h, read-out: DIZ; outline: as §2
[16] = system: Aspergillus fumigatus; assay: Antimicrobial activity against Aspergillus fumigatus NCIM 902 at 1000 ug/disk after 72 hrs by disk diffusion method; assay type: functional; conditions: NCIM 902, 72 h, read-out: DIZ; outline: as §2
[17] = system: Salmonella typhimurium; assay: Antimicrobial activity against Salmonella Typhimurium NCIM 2501 at 1000 ug/disk after 24 hrs by disk diffusion method; assay type: functional, Salmonella enterica subsp. enterica serovar Typhimurium; conditions: Salmonella enterica, NCIM 2501, 24 h; read-out: DIZ; outline: as §4
[18] = system: Staphylococcus; assay: Antimicrobial activity against Staphylococcus albus NCIM 2178 at 500 ug/disk after 24 hrs by disk diffusion method; assay type: functional; conditions: NCIM 2178, 24 h, read-out: DIZ; outline: as §4
[19] = system: Bacillus cereus; assay: Antimicrobial activity against Bacillus cereus NCIM 2155 at 1000 ug/disk after 24 hrs by disk diffusion method; assay type: functional; conditions: NCIM 2155, 24 h, read-out: DIZ; outline: as §1
[20] = system: Bacillus subtilis; assay: Antimicrobial activity against Bacillus subtilis NCIM 2063 at 1000 ug/disk after 24 hrs by disk diffusion method; assay type: functional; conditions: NCIM 2063, 24 h, read-out: DIZ; outline: as §1
[21] = system: Penicillium chrysogenum; assay: Antimicrobial activity against Penicillium chrysogenum NCIM 707 at 500 ug/disk after 72 hrs by disk diffusion method; assay type: functional; outline: as §2
[22] = system: Aspergillus parasiticus; assay: Antimicrobial activity against Aspergillus parasiticus NCIM 904 after 72 hrs by serial dilution method; assay type: functional; conditions: NCIM 904, 72 h; outline: as §5
[23] = system: Escherichia coli; assay: Antimicrobial activity against Escherichia coli NCIM 2065 at 500 ug/disk after 24 hrs by disk diffusion method; assay type: functional; conditions: NCIM 2065, 24 h, read-out: DIZ; outline: as §1
[24] = system: Pseudomonas aeruginosa; assay: Antimicrobial activity against Pseudomonas aeruginosa NCIM 2200 at 1000 ug/disk after 24 hrs by disk diffusion method; assay type: functional; outline: as §1
[25] = system: Aspergillus flavus; assay: Antimicrobial activity against Aspergillus flavus NCIM 902 at 500 ug/disk after 72 hrs by disk diffusion method; assay type: functional; conditions: NCIM 902, 72 h, read-out: DIZ; outline: as §2
[26] = system: Trichoderma viride; assay: Antimicrobial activity against Trichoderma viride NCIM 1195 at 1000 ug/disk after 72 hrs by disk diffusion method; assay type: functional; conditions: NCIM 1195, 72 h, read-out: DIZ; outline: as §3
[27] = system: Rhodococcus corynebacterioides; assay: Antimicrobial activity against Corynebacterium rubrum NCIM 2252 at 1000 ug/disk after 24 hrs by disk diffusion method; assay type: functional; conditions: Rhodococcoides corynebacterioides, NCIM 2252, 24 h; read-out: DIZ; outline: as §1
[28] = system: Escherichia coli; assay: Antimicrobial activity against Escherichia coli NCIM 2065 after 24 hrs by serial dilution method; assay type: functional; conditions: NCIM 2065, 24 h
Outline: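 Broth dilution MIC in nutrient broth, run only for organisms found sensitive in disc diffusion. Compounds are two-fold serially diluted in 1 ml sterile broth per tube, spanning 3.9 to 1000. Inoculated tubes are incubated at 37 °C for 24 h.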

[29] = system: Aliivibrio fischeri; assay: Antimicrobial activity against Vibrio fischeri NCIM 2154 after 24 hrs by serial dilution method; assay type: functional; conditions: NCIM 2154, 24 h
[30] = system: Escherichia coli; assay: Antimicrobial activity against Escherichia coli NCIM 2065 at 1000 ug/disk after 24 hrs by disk diffusion method; assay type: functional; conditions: NCIM 2065, 24 h, read-out: DIZ; outline: as §1
[31] = system: Salmonella typhimurium; assay: Antimicrobial activity against Salmonella Typhimurium NCIM 2501 at 500 ug/disk after 24 hrs by disk diffusion method; assay type: functional, Salmonella enterica subsp. enterica serovar Typhimurium; conditions: Salmonella enterica, NCIM 2501, 24 h; read-out: DIZ; outline: as §4

O=C1CCCC2=C1C(c1cccc([N+](=O)[O-])c1)c1ccc3ccccc3c1N2 (stereo unspecified)
zone of inhibition at 500 µg/disc [1]: 10 mm | zone of inhibition at 1000 µg/disc [2]: 10 mm | zone of inhibition at 500 µg/disc [3]: 10 mm | zone of inhibition at 500 µg/disc [4]: 7 mm | zone of inhibition at 1000 µg/disc [5]: 9 mm | zone of inhibition at 1000 µg/disc [6]: 13 mm | zone of inhibition at 1000 µg/disc [7]: 9 mm | zone of inhibition at 1000 µg/disc [8]: 14 mm | diameter of the inhibition zone (DIZ) [9]: inactive | MIC [10]: 3.9 µg/mL (≈ 10.5 µM) | zone of inhibition at 1000 µg/disc [11]: 11 mm | MIC [12]: 31.2 µg/mL (≈ 84.2 µM) | zone of inhibition at 500 µg/disc [13]: 7 mm | zone of inhibition at 500 µg/disc [14]: 7 mm | zone of inhibition at 1000 µg/disc [15]: 12 mm | zone of inhibition at 1000 µg/disc [16]: 9 mm | zone of inhibition at 1000 µg/disc [17]: 10 mm | zone of inhibition at 500 µg/disc [18]: 8 mm | zone of inhibition at 1000 µg/disc [19]: 10 mm | zone of inhibition at 1000 µg/disc [20]: 12 mm | diameter of the inhibition zone (DIZ) [21]: inactive | MIC [22]: 15.6 µg/mL (≈ 42.1 µM) | zone of inhibition at 500 µg/disc [23]: 9 mm | diameter of the inhibition zone (DIZ) [24]: inactive | zone of inhibition at 500 µg/disc [25]: 8 mm | zone of inhibition at 1000 µg/disc [26]: 10 mm | zone of inhibition at 1000 µg/disc [27]: 8 mm | MIC [28]: 31.2 µg/mL (≈ 84.2 µM) | MIC [29]: 125 µg/mL (≈ 337 µM) | zone of inhibition at 1000 µg/disc [30]: 12 mm | zone of inhibition at 500 µg/disc [31]: 7 mm
